{"source": "ChEMBL document CHEMBL4414678", "about": "“Structure Determination, Functional Characterization, and Biosynthetic Implications of Nybomycin Metabolites from a Mining Reclamation Site-Associated Streptomyces” (J Nat Prod, 2019)", "key": {"A549 [1]": {"system": "A549", "assay": "Antiproliferative activity against human A549 cells assessed as reduction in cell viability after 72 hrs by alamar blue assay", "type": "functional, cell-based", "details": "A549, 72 h", "outline": "(§1)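 Cancer cell viability measured after 72 h exposure, in triplicate, and EC50/IC50 derived. DMSO served as the negative control. Positive controls were actinomycin D at 20 μM and H2O2 at 2 mM, each taken as 0% viable cells.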"}, "Salmonella enterica": {"system": "Salmonella enterica", "assay": "Antibacterial activity against Salmonella enterica ATCC 10708 after 16 to 48 hrs", "type": "functional", "outline": "(§2)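 MIC determined against each bacterial strain after 16–48 h incubation, in triplicate. DMSO vehicle was the negative control, and kanamycin and ampicillin were the positive controls.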"}, "Saccharomyces cerevisiae": {"system": "Saccharomyces cerevisiae", "assay": "Antifungal activity against Saccharomyces cerevisiae ATCC 204508 after 16 to 48 hrs", "type": "functional", "outline": "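MIC determined against the S. cerevisiae strain after 16–48 h incubation, in triplicate. DMSO vehicle was the negative control and amphotericin B the positive control.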"}, "Bacillus subtilis": {"system": "Bacillus subtilis", "assay": "Antibacterial activity against Bacillus subtilis ATCC 6633 after 16 to 48 hrs", "type": "functional", "outline": "as §2"}, "PC-3 [2]": {"system": "PC-3", "assay": "Antiproliferative activity against human PC3 cells assessed as reduction in cell viability after 72 hrs by alamar blue assay", "type": "functional, cell-based", "details": "PC-3, 72 h", "outline": "as §1"}, "Staphylococcus aureus": {"system": "Staphylococcus aureus", "assay": "Antibacterial activity against Staphylococcus aureus ATCC 6538 after 16 to 48 hrs", "type": "functional", "outline": "as §2"}, "Micrococcus luteus": {"system": "Micrococcus luteus", "assay": "Antibacterial activity against Micrococcus luteus ATCC 15307 after 16 to 48 hrs", "type": "functional", "outline": "as §2"}, "Mycolicibacterium aurum": {"system": "Mycolicibacterium aurum", "assay": "Antibacterial activity against Mycobacterium aurum ATCC 23366 after 16 to 48 hrs", "type": "functional", "outline": "as §2"}, "Escherichia coli": {"system": "Escherichia coli", "assay": "Antibacterial activity against Escherichia coli ATCC 12435 after 16 to 48 hrs", "type": "functional", "outline": "as §2"}, "PC-3 [3]": {"system": "PC-3", "assay": "Antiproliferative activity against human PC3 cells assessed as cell viability at 20 uM after 72 hrs by alamar blue assay relative to control", "type": "functional", "details": "PC-3, 72 h, read-out: Activity"}, "A549 [4]": {"system": "A549", "assay": "Antiproliferative activity against human A549 cells assessed as cell viability at 20 uM after 72 hrs by alamar blue assay relative to control", "type": "functional", "details": "A549, 72 h, read-out: Activity"}, "Ambystoma mexicanum": {"system": "Ambystoma mexicanum", "assay": "Toxicity in axolotl embryo at 1 uM after 7 days by tail regeneration assay", "type": "organism-based", "details": "in vivo, 168 h", "outline": "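Axolotl embryos (Ambystoma Genetic Stock Center) had the tail amputated and were exposed to 1 μM compound. Regeneration, judged by a rounded tail tip, was scored at 7 days post-amputation. DMSO vehicle was the negative control and geldanamycin the positive control.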"}}, "note": "Starred links: 1 amine or outer side, 2 acyl side, 3 side chain; linkers in the order of their positions; H or OH if unused. Positions of bridges follow the written chain, without caps; N, C: chain ends. Non-standard residues stand in square brackets, D forms with d. Residues, ends and D or L forms follow the SMILES beside them. Chains are numbered I, II in the order given. Actinocin(1to9) = Cc1c2oc3c(C)ccc(C(=O)[*:2])c3nc-2c(C(=O)[*:1])c(N)c1=O; NMeV = CN[C@H](C(=O)O)C(C)C; Sar = CNCC(=O)O"}
{"molecule": "COC(=O)c1cc2cc3c(c(O)c2c(=O)o1)O[C@]1(CC3)CC2=C(O1)C(=O)c1c(O)c(OC)cc(OC)c1C2=O", "values": [{"measurement": "EC50", "setting": "A549 [1]", "value": "> 100", "unit": "µM"}, {"measurement": "MIC", "setting": "Salmonella enterica", "value": "> 24", "unit": "µM"}, {"measurement": "MIC", "setting": "Saccharomyces cerevisiae", "value": 12, "unit": "µM"}, {"measurement": "MIC", "setting": "Bacillus subtilis", "value": 12, "unit": "µM"}, {"measurement": "EC50", "setting": "PC-3 [2]", "value": "> 100", "unit": "µM"}, {"measurement": "MIC", "setting": "Staphylococcus aureus", "value": 12, "unit": "µM"}, {"measurement": "MIC", "setting": "Micrococcus luteus", "value": 6, "unit": "µM"}, {"measurement": "MIC", "setting": "Mycolicibacterium aurum", "value": "> 24", "unit": "µM"}, {"measurement": "MIC", "setting": "Escherichia coli", "value": "> 24", "unit": "µM"}]}
{"molecule": "COC(=O)c1cc2cc(CCc3cc4c(o3)C(=O)c3c(O)c(OC)cc(OC)c3C4=O)c(O)c(O)c2c(=O)o1", "values": [{"measurement": "EC50", "setting": "A549 [1]", "value": "> 100", "unit": "µM"}, {"measurement": "MIC", "setting": "Salmonella enterica", "value": "> 24", "unit": "µM"}, {"measurement": "MIC", "setting": "Saccharomyces cerevisiae", "value": "> 24", "unit": "µM"}, {"measurement": "MIC", "setting": "Bacillus subtilis", "value": 0.4, "unit": "µM"}, {"measurement": "EC50", "setting": "PC-3 [2]", "value": "> 100", "unit": "µM"}, {"measurement": "MIC", "setting": "Staphylococcus aureus", "value": 3, "unit": "µM"}, {"measurement": "MIC", "setting": "Micrococcus luteus", "value": 1.5, "unit": "µM"}, {"measurement": "MIC", "setting": "Mycolicibacterium aurum", "value": "> 24", "unit": "µM"}, {"measurement": "MIC", "setting": "Escherichia coli", "value": "> 24", "unit": "µM"}]}
{"molecule": "CO[C@H]1/C=C/O[C@@]2(C)Oc3c(C)c(O)c4c(O)c(c(/C=N/N5CCN(C)CC5)c(O)c4c3C2=O)NC(=O)/C(C)=C\\C=C\\[C@H](C)[C@H](O)[C@@H](C)[C@@H](O)[C@@H](C)[C@H](OC(C)=O)[C@@H]1C", "note": "[RIFAMPIN]", "values": [{"measurement": "MIC", "setting": "Mycolicibacterium aurum", "value": 2, "unit": "µM"}]}
{"molecule": "Cc1c2oc3c(C)ccc(C(=O)N[C@@H]4C(=O)N[C@H](C(C)C)C(=O)N5CCC[C@H]5C(=O)N(C)CC(=O)N(C)[C@@H](C(C)C)C(=O)O[C@@H]4C)c3nc-2c(C(=O)N[C@@H]2C(=O)N[C@H](C(C)C)C(=O)N3CCC[C@H]3C(=O)N(C)CC(=O)N(C)[C@@H](C(C)C)C(=O)O[C@@H]2C)c(N)c1=O", "note": "[DACTINOMYCIN] (I: T[dV]P[Sar][NMeV] / II: T[dV]P[Sar][NMeV]; ester I:1-I:C, II:1-II:C; linker I:N-II:N via Actinocin(1to9))", "values": [{"measurement": "viability at 20 µM", "setting": "PC-3 [3]", "value": 0, "unit": "%"}, {"measurement": "viability at 20 µM", "setting": "A549 [4]", "value": 0, "unit": "%"}]}
{"molecule": "C/C=C/C=C/[C@H]1C[C@H](O)CCN1", "values": [{"measurement": "EC50", "setting": "A549 [1]", "value": "> 100", "unit": "µM"}, {"measurement": "MIC", "setting": "Salmonella enterica", "value": "> 24", "unit": "µM"}, {"measurement": "MIC", "setting": "Saccharomyces cerevisiae", "value": "> 24", "unit": "µM"}, {"measurement": "MIC", "setting": "Bacillus subtilis", "value": "> 24", "unit": "µM"}, {"measurement": "EC50", "setting": "PC-3 [2]", "value": "> 100", "unit": "µM"}, {"measurement": "MIC", "setting": "Staphylococcus aureus", "value": "> 24", "unit": "µM"}, {"measurement": "MIC", "setting": "Micrococcus luteus", "value": "> 24", "unit": "µM"}, {"measurement": "MIC", "setting": "Mycolicibacterium aurum", "value": "> 24", "unit": "µM"}, {"measurement": "MIC", "setting": "Escherichia coli", "value": "> 24", "unit": "µM"}]}
{"molecule": "COC(=O)c1cc2cc3c(c(O)c2c(=O)o1)O[C@]1(CC3)Cc2c(O)c3c(c(O)c2O1)C(=O)C(OC)=CC3=O", "values": [{"measurement": "EC50", "setting": "A549 [1]", "value": "> 100", "unit": "µM"}, {"measurement": "MIC", "setting": "Salmonella enterica", "value": "> 24", "unit": "µM"}, {"measurement": "MIC", "setting": "Saccharomyces cerevisiae", "value": 3, "unit": "µM"}, {"measurement": "Activity", "setting": "Ambystoma mexicanum", "value": "Non-Toxic"}, {"measurement": "MIC", "setting": "Bacillus subtilis", "value": 0.02, "unit": "µM"}, {"measurement": "EC50", "setting": "PC-3 [2]", "value": "> 100", "unit": "µM"}, {"measurement": "MIC", "setting": "Staphylococcus aureus", "value": 0.075, "unit": "µM"}, {"measurement": "MIC", "setting": "Micrococcus luteus", "value": 0.15, "unit": "µM"}, {"measurement": "MIC", "setting": "Mycolicibacterium aurum", "value": 12, "unit": "µM"}, {"measurement": "MIC", "setting": "Escherichia coli", "value": "> 24", "unit": "µM"}]}
{"molecule": "CC1(C)S[C@@H]2[C@H](NC(=O)[C@H](N)c3ccccc3)C(=O)N2[C@H]1C(=O)O", "note": "[AMPICILLIN]", "values": [{"measurement": "MIC", "setting": "Salmonella enterica", "value": 25, "unit": "µM"}, {"measurement": "MIC", "setting": "Staphylococcus aureus", "value": 12, "unit": "µM"}, {"measurement": "MIC", "setting": "Micrococcus luteus", "value": 25, "unit": "µM"}, {"measurement": "MIC", "setting": "Escherichia coli", "value": 25, "unit": "µM"}]}
